Screening data deposited in PubChem by several laboratories.
Pf gamet viab: kills late stage P. falciparum gametocytes; inhibition, % at 10.9 µM; actives 0.065% (n = 150,000); P. falciparum stage V gametocytes, ATP luminescence, 24 h; AID 743093;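 active = inhibition above the mean plus 3 SD of compounds within the control limits, set per campaign, cut at about 38% in these data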;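 note: 0% = DMSO wells and 100% = medium only without gametocytes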
Hsp70 activator: Hsp70 transcriptional activation, primary screen; HeLa Hsp70 promoter luciferase reporter, luminescence; scaled: vehicle 0, proteasome-inhibitor control 100%; actives 0.04% (n = 200,000); activation, % at 10 µM; AID 1203;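 active = activation above the mean across all tested compounds plus 3 SD, cutoff set per campaign, cut at about 5.5% in these data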;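 note: 100% = MG132 at 30 µM as the positive control and 0% = DMSO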
Mdm2 ligase inh: Mdm2 E3 ligase (human) inhibition; Q00987; cell-based MDM2 ubiquitination luciferase reporter, 2 h; 0 = plate control, 100 = twice control, blank-subtracted; signal enhancement, % at 5 µM; actives 0.11% (n = 210,000); AID 1230;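 active = signal enhancement of 30% or more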;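 note: luminescence tracks abundance of the self-degrading MDM2-luciferase fusion protein; higher signal means inhibition of MDM2 E3 ligase activity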
Target sequence (Q00987 whole entry, looked up, the tested form may be a part): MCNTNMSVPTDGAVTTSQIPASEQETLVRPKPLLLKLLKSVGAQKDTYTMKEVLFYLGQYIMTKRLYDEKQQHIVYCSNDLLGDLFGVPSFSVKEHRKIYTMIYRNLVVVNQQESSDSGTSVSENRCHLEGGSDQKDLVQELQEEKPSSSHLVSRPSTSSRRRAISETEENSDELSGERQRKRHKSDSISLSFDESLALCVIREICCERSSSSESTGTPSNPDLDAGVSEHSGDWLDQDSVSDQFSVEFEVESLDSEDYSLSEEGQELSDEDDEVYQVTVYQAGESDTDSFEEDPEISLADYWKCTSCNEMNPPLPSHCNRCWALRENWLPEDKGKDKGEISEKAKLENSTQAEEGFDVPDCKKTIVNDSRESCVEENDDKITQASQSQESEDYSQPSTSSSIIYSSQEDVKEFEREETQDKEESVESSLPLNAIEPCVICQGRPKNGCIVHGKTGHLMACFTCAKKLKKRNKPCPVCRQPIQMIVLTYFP
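Buffer or medium: Cells held in DMEM | Assay system: Stable mammalian line carrying autodegrading MDM2–luciferase fusion reporter | Quantity: 2000 cells/well | Times: 4 h settle plus 2 h compound, 37 °C | Doses: One concentration, 5 µM, with 0.2% DMSO | Technique: Luminescence with SteadyLite reagent, 15 min at room temperature | Benchmarks: Plate controls and plate blanks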
Wee1 degr inh: blocks degradation of human Wee1 kinase. HeLa Luc-Wee1K328M stability, luciferase luminescence; 100% = proteasome inhibitor MG132 effect. actives 1.2% (n = 220,000). reporter increase, % at 5 µM. AID 1321. P30291;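 active = activation above the mean of all tested compounds plus 3 SD, set per screening run, cut at about 8.8% in these data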;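 note: cells exposed to compound for 20 h before luminescence read; 0% = DMSO alone and 100% = MG132 at 30 µM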
m-calpain inh: inhibitors of pig calpain II. AID 1236. inhibition, % at 16 µM. purified calpain II, fluorogenic peptide substrate, 30 min. actives 0.37% (n = 220,000);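 active = inhibition above about 50%, limit read from the data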
Active calls of the source: *; i = inactive; . = no result shown. The list is not random: actives were taken first. Their share in the collection is about 1.5%.

SMILES | Pf gamet viab | Hsp70 activator | Mdm2 ligase inh | Wee1 degr inh | m-calpain inh
CCOC(=O)[C@@H]1[C@H]2COc3cc(OC)ccc3[C@H]2N2C(=O)N(c3ccc(C(F)(F)F)cc3)C(=O)[C@]12C | 26 | . | . | . | .
COc1cccc(C(=O)Oc2ccc(/C=N/Nc3ccc(C(=O)O)cc3)cc2OC)c1 | -35 | . | . | . | .
CC1(C)O[C@@H](CC(=O)O)[C@]23CO[C@H](C(=O)[C@]4(C)C2CC[C@@]2(C)[C@H](c5ccoc5)OC(=O)C5O[C@]524)[C@@H]13 (stereo not given in full) | -21 | . | . | . | .
CCc1ccccc1NC(=O)C(Cc1ccccc1)c1nn[nH]n1 (stereo not given) | -6 | . | . | . | .
Cc1nnc(NC(=O)CCC(=O)NCc2ccco2)s1 | . | 0 | 1 | 10.0* | 11
O=c1[nH]c2cc3c(cc2cc1CN(CCc1ccccc1)C(=S)NCCCN1CCOCC1)OCCO3 | -3 | . | . | . | .
Fc1ccccc1Oc1nc(-c2ccncc2)nc2ccccc12 | 9 | . | -13 | 8.9* | -1
CCc1ccc(S(=O)(=O)NCc2cn3c(C)csc3n2)s1 | . | 0 | -21 | 0 | 100*
Cc1cc(C)cc(OCC(=O)Nc2ccncc2)c1 | -3 | . | . | . | .
O=C1CSC(c2ccccn2)N1c1ccc(F)cc1F (stereo not given) | 14 | 0 | -12 | 9.9* | -27
O=C(Cc1ccc(Cl)cc1)N/N=C/c1cccc(O)c1 | 16 | . | . | . | .
COc1ccccc1-c1coc2c(CN3CCOCC3)c(O)ccc2c1=O | -7 | . | . | . | .
COc1ccc(CC(=O)Nc2cc(C)ccc2O)cc1OC | 11 | . | -24 | -3 | 19
COc1cc(/C=C2/SC(=S)NC2=O)ccc1OS(=O)(=O)c1ccc(C)cc1 | . | 0 | 0 | -1 | 63*
CCc1ccc(CN2CCCC(CNC(=O)c3cccc(OC)c3OC)C2)cc1 (stereo not given) | 2 | . | . | . | .
Brc1cccc(OCCCNC2CCCC2)c1 | 3 | . | . | . | .
COc1ccc(C(=O)c2c3ccc(OC)cc3[n+]([O-])n2Cc2ccc(C(N)=O)cc2)cc1 | 11 | . | . | . | .
CCOC(=O)CN1c2ccccc2NC(=O)CC1C (stereo not given) | . | 0 | -15 | 14* | -48
C[C@H](CO)N1C[C@H](C)[C@@H](CN(C)S(=O)(=O)c2cccs2)Oc2c(NC(=O)NC3CCCCC3)cccc2C1=O | 2 | . | . | . | .
CCOC(=O)c1c(NC(=O)CSc2nnnn2C)sc(C)c1-c1ccc(C)cc1 | . | 0 | -9 | 0 | 56*
CCOC(=O)C1(Cc2cccc(F)c2)CCN(CC(O)CO)CC1 (stereo not given) | -4 | . | -20 | 10* | -18
Cc1ccc(C)c(NC(=O)CN(C)C(=O)c2cccc(S(=O)(=O)N(C)C)c2)c1 | -11 | 0 | -7 | 10* | -16
CC1CC(=O)Nc2ccccc2N1C(=O)Nc1ccc(F)cc1 (stereo not given) | 8 | . | -10 | 0 | 15
O=c1[nH]c(SCc2ccccc2F)nc2ccccc12 | 0 | 0 | 2 | 0 | -28
CCc1cccc(CC)c1NC(=O)COC(=O)c1cccc(S(=O)(=O)N2CCc3ccccc3C2)c1 | -11 | 0 | -4 | 0 | 13
SMILES | Pf gamet viab | Hsp70 activator | Mdm2 ligase inh | Wee1 degr inh | m-calpain inh
O=C(Nc1ccccc1)[C@@H]1CC=C[C@@H]2CCN(Cc3ccc(Cl)c(Cl)c3)C(=O)[C@@H]21 | 15 | . | . | . | .
Cc1ccc(CNC(=O)C2CCCN2S(=O)(=O)c2ccc(Cl)cc2)cc1 (stereo not given) | 4 | . | . | . | .
CCCN1C(=O)N(c2cccc(C)c2)C(C)(O)CC1(C)C (stereo not given) | -3 | . | -4 | 0 | 33
CN(C)S(=O)(=O)c1cccc(NC(=O)COC(=O)c2cccc(S(=O)(=O)N3CCc4ccccc4C3)c2)c1 | 12 | 0 | -1 | 11* | -30
O=C(NCCc1ccccn1)c1ccc(NS(=O)(=O)c2ccc(F)cc2)cc1 | 14 | 0 | -5 | 2 | -15
CCOc1cccc(CNc2ccc(O)cc2)c1OCc1ccccc1Cl | . | 0 | 5 | 1 | 7
Cc1cc(O)c(C(C)C)cc1NC(=O)c1cccc(Cl)c1 | 17 | 0 | 1 | 9.5* | 4
CC(C)n1c(O)c(N=NC(=O)CNC(=O)CCc2ccccc2)c2ccccc21 | -3 | . | -8 | 0 | 66*
Cc1cc(C)cc(N(C(=O)C(F)(F)F)C(C(=O)NC2CCCCC2)c2cccs2)c1 (stereo not given) | . | 0 | -15 | 11* | 4
O=C(CSc1cccs1)NCCc1ccccc1 | 5 | 0 | -4 | -3 | -13
CC(O)/C=C/C1OC(=O)CC1Nc1ccc(C=O)cc1 (stereo not given) | . | 0 | -2 | 11* | 6
CC1(C)CC(=O)C(C2C3=C(CC(C)(C)CC3=O)Oc3c(Br)cc(Br)cc32)=C(O)C1 (stereo not given) | -17 | . | . | . | .
Oc1c(Cl)cc(Cl)cc1C(C#Cc1ccccc1)N1CCOCC1 (stereo not given) | . | 0 | -8 | -3 | 53*
Cc1cc(C(=O)OCC(=O)Nc2cccc(S(=O)(=O)N(C)C)c2)c2ccccc2n1 | . | 0 | -11 | 11* | 16
Cc1ccc(S(=O)(=O)n2ccc(-c3ccc(OCc4c(F)cccc4Cl)cc3)n2)cc1 | . | 0 | -14 | 8.8* | 16
NS(=O)(=O)c1cccc(NC(=O)COC(=O)c2cc(-c3ccc(Cl)cc3)nc3ccccc23)c1 | 18 | 0 | -13 | 9.0* | -89
O=C(Nc1ccc2ccccc2c1)C(=O)C1C(=O)Nc2ccccc21 (stereo not given) | -13 | . | -24 | -3 | 51*
COc1ccccc1CCN1CCCC(CN(C)C(=O)CCC(N)=O)C1 (stereo not given) | -3 | . | . | . | .
O=C(Nc1ccc(Cl)c(Cl)c1)Nc1nnc(-c2ccncc2)s1 | 2 | 0 | -19 | 7 | 102*
O=C(NCCc1ccccn1)c1ccc(OC(F)F)cc1 | 16 | 0 | -27 | 5 | 89*
Cc1ccc(-c2csc(N/N=C/c3ccco3)n2)c(C)c1 | 3 | 0 | -79 | 9.6* | 11
Nc1ccc(-c2nc3c(ccc4ccccc43)[nH]2)cc1 | 4 | . | . | . | .
Cc1cc(OCC(O)CN2CCN(c3ccccn3)CC2)cc(C)c1Cl (stereo not given) | -10 | . | . | . | .
Cc1c(C(=O)N2CCC(C)CC2)sc2ncnc(N3CCN(c4ccccc4)CC3)c12 | . | 0 | 3 | 0 | 63*
O=S(=O)(c1ccc(F)c(F)c1)N1CCN(c2ccccn2)CC1 | 15 | . | . | . | .
SMILES | Pf gamet viab | Hsp70 activator | Mdm2 ligase inh | Wee1 degr inh | m-calpain inh
COc1ccc(N=C2S/C(=C\c3ccc(N4CCOCC4)o3)C(=O)N2CCc2c[nH]c3ccccc23)cc1 | . | 1 | -6 | 0 | -21
Cc1c(O)ccc(-c2[nH]ncc2-c2nc3ccccc3s2)c1O | . | 0 | -6 | -2 | 16
COc1cc2sc(-c3ccc(S(C)(=O)=O)cc3)c(-c3ccc4c(c3)OCO4)c2cc1OC | 7 | . | . | . | .
Cc1ccc(C(C)C)c(OCCNC(=S)Nc2cccc3ccccc23)c1 | . | 0 | -1 | -2 | 51*
CCOc1cccc(CNc2ccc(O)cc2)c1OCc1ccc(Cl)cc1Cl | -26 | 0 | -16 | 0 | 68*
CSCC(C)N1CCC(CO)(CCc2ccccc2)CC1 (stereo not given) | -1 | 1 | -9 | 10.0* | 29
NC(=O)c1cc([N+](=O)[O-])ccc1NCC1CCCCC1 | 3 | . | . | . | .
